# Published values gathered from unrelated publications.
# Each line is one published result; the experiments were not run side by side.
SMILES,cell line,assay,setting,quantity,result
CC(C)[C@@H]1NC(=O)[C@H](C)OC(=O)[C@@H](C(C)C)NC(=O)[C@@H](C(C)C)OC(=O)[C@H](C(C)C)NC(=O)[C@H](C)OC(=O)[C@@H](C(C)C)NC(=O)[C@@H](C(C)C)OC(=O)[C@H](C(C)C)NC(=O)[C@H](C)OC(=O)[C@@H](C(C)C)NC(=O)[C@@H](C(C)C)OC1=O,C6,"cell growth or viability, SRB",,IC50,24 nM
O=C(O)C(Cl)Cl,BCPAP,"cell growth or viability, MTT",72 h,IC50,> 50000 nM
COc1ccc2c(c1)c(C(=O)C(=O)NCCc1c[nH]c3ccccc13)cn2Cc1ccc(Cl)cc1,C4-2,"cell growth or viability, MTT",,IC50,> 100000 nM
c1ccc2c(NCCCCCCNc3c4ccccc4nc4ccccc34)c3ccccc3nc2c1,MDA-MB-468,"cell growth or viability, MTT",,IC50,96 nM
CCn1cc(C(=O)C(=O)NCCc2c[nH]c3ccccc23)c2ccccc21,C4-2,"cell growth or viability, MTT",,IC50,> 100000 nM
COc1cc(O)c2c(=O)c(OC)c(-c3ccc(O)cc3)oc2c1,RBL-2H3,"degranulation, inhibitor",,IC50,80400 nM
COc1cccc2c1C(=O)c1c(O)c3c(c(O)c1C2=O)C[C@@](O)(C(=O)CO)C[C@@H]3O[C@H]1C[C@H](N)[C@H](O)[C@H](C)O1,C6,"cell growth or viability, SRB",72 h,IC50,500 nM
Cc1c2cnccc2c(C)c2c1c1ccccc1n2CCCCCCNCc1ccccc1,MDA-MB-468,"cell growth or viability, MTT",,IC50,720 nM
O=C(NCCc1c[nH]c2ccccc12)C(=O)c1cn(Cc2ccc(Cl)cc2)c2ccc(F)cc12,C4-2,"cell growth or viability, MTT",,IC50,> 100000 nM
Cn1cncc1[C@@](N)(c1ccc(Cl)cc1)c1ccc2c(c1)c(-c1cccc(Cl)c1)cc(=O)n2C,HN-6,cell growth or viability,72 h,IC50,2270 nM
c1ccc([C@@H]2C[C@H]2NC2CCNCC2)cc1,MV4-11,"cell growth or viability, resazurin",96 h,EC50,0.48 nM
